Laboratory results reported in ChEMBL document CHEMBL4359883, “4(1H)-quinolone derivatives overcome acquired resistance to anti-microtubule agents by targeting the colchicine site of β-tubulin” (Eur J Med Chem, 2019).
Active and inactive are the calls of the source. The calls are words filed in the database; no cut-off is given here.

Tests used:
[1] = Toxicity in Balb/c mouse xenografted with human MDA-MB-231 cells assessed as effect on body mass at 4 to 8 mg/kg, ip administered 3 times per week for 35 days; type: organism-based; conditions: in vivo, 840 h
Outline: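 MDA-MB-231 tumors established in right flank of 6-week-old BALB/c nude mice; once established, 4 or 8 mg/kg compound in DMSO, or DMSO vehicle, injected intraperitoneally three times weekly. Body mass measured before each injection.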

[2] = system: Homo sapiens; assay: Induction of apoptosis in human KBtax cells xenografted in Balb/c mouse at 8 mg/kg, ip administered 3 times per week and measured after 21 days by TUNEL staining based histological analysis; type: functional, organism-based
Outline: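 1×10^7 KBtax cells injected subcutaneously into the right flank of 6-week-old BALB/c nude mice (n = 5 per group). Once tumors established, compound in DMSO given ip three times a week for 21 days. Tumor sections stained with H&E and by TUNEL.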

[3] = Toxicity in Balb/c mouse xenografted with human KBtax cells assessed as serum ALT level at 8 mg/kg, ip administered 3 times per week and measured after 21 days (reference value: 32.7 +/- 4.8 IU/L); type: organism-based; conditions: in vivo, 504 h
[4] = organism: Homo sapiens; assay: Induction of morphological changes in human KBtax cells assessed as disruption of mitotic spindle arrangement at 30 nM after 6 hrs by DAPI staining based confocal microscopic analysis; type: functional, cell-based
Outline: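 Cells exposed for 6 h, fixed in 3.7% paraformaldehyde, permeabilized with 0.1% Triton X-100. Stained with anti-α-tubulin (1:1000) overnight at 4 °C, FITC secondary 1 h at 37 °C, nuclei counterstained with DAPI. Imaged by confocal laser scanning microscopy.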

[5] = system: A549; assay: Antiproliferative activity against human A549 cells assessed as reduction in cell viability after 72 hrs by MTS assay; type: functional, cell-based; conditions: A549, 72 h
Outline: (§1)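 Cells plated at 2000/well, cultured overnight, then exposed to a range of compound concentrations for 72 h. MTS reagent added for 1–4 h at 37 °C and absorbance read at 490 nm. Cultured in RPMI 1640 or DMEM with 10% heat-inactivated FBS under 5% CO2. Data are the mean of three determinations.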

[6] = system: IGROV-1; assay: Antiproliferative activity against human IGROV1 cells assessed as reduction in cell viability after 72 hrs by MTS assay; type: functional, cell-based; conditions: IGROV-1, 72 h; outline: as §1
[7] = Cytotoxicity against human NHFB cells assessed as reduction in cell viability after 72 hrs by MTS assay; type: cell-based
Outline: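 Cells plated at 2000 per well, cultured overnight, then exposed to a range of compound concentrations for 72 h. MTS reagent added, 1–4 h at 37 °C, absorbance read at 490 nm. Mean of three determinations.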

[8] = system: NCI-H1975; assay: Antiproliferative activity against human NCI-H1975 cells assessed as reduction in colony formation after 14 days by crystal violet staining based assay; type: functional, cell-based
Outline: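 Seeded at 1000 cells/well, cultured overnight, then treated with 12.5–200 nM for 14 days. Colonies fixed in 3.7% paraformaldehyde, stained with 0.04% crystal violet and dissolved in DMSO, then absorbance read at 590 nm. Mean ± SD.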

[9] = system: NCI-H1975; assay: Antitumour activity against human NCI-H1975 cells xenografted in Balb/c mouse assessed as reduction in tumour size at 8 mg/kg, ip administered 3 times per week and measured on day 25 (reference value: 1749 +/- 234.5 mm3); type: functional
[10] = system: CL1-0; assay: Induction of apoptosis in human CL1-0 cells assessed as cleaved caspase 3 expression at 20 nM by immunoblotting analysis; type: functional, cell-based; conditions: TDE = time-dependent effect
[11] = system: NCI-H1975; assay: Induction of cell cycle arrest in human NCI-H1975 cells assessed as accumulation at mitotic phase after 24 hrs by high content imaging analysis; type: functional, cell-based
Outline: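 Cells exposed for 24 h, stained for phospho-histone H3 (S10), and imaged by high-content imaging. Mitotic index taken as the fraction of p-HH3-positive cells. Mean ± SD.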

[12] = target: Tubulin (Homo sapiens) (UniProt P68371+Q9H4B7+P0DPH7+P68366+Q13509+Q71U36+P04350+Q3ZCM7+P07437+P68363+Q9BQE3+Q6PEY2+Q13885+Q9BVA1+Q9BUF5); assay: Binding affinity to tubulin (unknown origin) assessed as increase in Beta-col fragment production at 100 uM after 30 mins by coomassie brilliant blue staining based trypsin proteolysis assay; type: protein-complex assay
Outline: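 Tubulin (1 mg/mL) preincubated with 100 µM compound for 30 min at 30 °C in 0.1 M MES, 1 mM MgCl2, 1 mM EGTA, pH 6.9. Trypsin added at 25 µg/mL (1:40 w/w) for 10 min on ice. Fragments resolved on 15% SDS-PAGE, stained with Coomassie and quantified by densitometry.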

SMILES	Activity [1]	Activity [2]	Activity [3]	Activity [4]	IC50 [5]	IC50 [6]	IC50 [7]	Activity [8]	Activity [9]	Activity [10]	Activity [11]	Activity [12]
CCOC(=O)c1ccc2[nH]c(-c3cccc(F)c3)cc(=O)c2c1	Non-Toxic	Active	64 IU/L	Active								
CCOC(=O)c1ccc2nc(-c3ccccc3)cc(O)c2c1					20 nM	84 nM	> 10000 nM	Active	587.2 mm3	Tde	Dose-dependent effect	Active
